Measured values from ChEMBL document CHEMBL1629624, “In vitro and in vivo studies to characterize the clearance mechanism and potential cytochrome P450 interactions of anidulafungin” (Antimicrob Agents Chemother, 2009).
*1 amine or outer side, *2 acyl side, *3 side chain or, on linkers, in order; H or OH if unused. Where a SMILES comes first, the peptide text is derived from it. Bridges are numbered along the chain shown (N, C = ends). [ ]: non-standard residue; d: D form. The star is where a group is joined. pTerphenylCO(4''-OnC5H11) = CCCCCOc1ccc(-c2ccc(-c3ccc(C(=O)*)cc3)cc2)cc1; Orn(4R-OH,5R-OH) = O=C([C@H](C[C@@H](O)[C@@H](O)N[*:3])N[*:1])[*:2]; hTyr(3S-OH,4S-OH) = N[C@H](C(=O)O)[C@H](O)[C@@H](O)c1ccc(O)cc1; Pro(3S-OH,4S-Me) = C[C@H]1CN[C@H](C(=O)O)[C@H]1O; Hyp = O=C(O)[C@@H]1C[C@@H](O)CN1

Columns and labels:
[1] = molecular target: T1, Cytochrome P450 1A2 (Homo sapiens, UniProt P05177); assay: Inhibition of human CYP1A2; format: ADME
T1 sequence (P05177 whole entry): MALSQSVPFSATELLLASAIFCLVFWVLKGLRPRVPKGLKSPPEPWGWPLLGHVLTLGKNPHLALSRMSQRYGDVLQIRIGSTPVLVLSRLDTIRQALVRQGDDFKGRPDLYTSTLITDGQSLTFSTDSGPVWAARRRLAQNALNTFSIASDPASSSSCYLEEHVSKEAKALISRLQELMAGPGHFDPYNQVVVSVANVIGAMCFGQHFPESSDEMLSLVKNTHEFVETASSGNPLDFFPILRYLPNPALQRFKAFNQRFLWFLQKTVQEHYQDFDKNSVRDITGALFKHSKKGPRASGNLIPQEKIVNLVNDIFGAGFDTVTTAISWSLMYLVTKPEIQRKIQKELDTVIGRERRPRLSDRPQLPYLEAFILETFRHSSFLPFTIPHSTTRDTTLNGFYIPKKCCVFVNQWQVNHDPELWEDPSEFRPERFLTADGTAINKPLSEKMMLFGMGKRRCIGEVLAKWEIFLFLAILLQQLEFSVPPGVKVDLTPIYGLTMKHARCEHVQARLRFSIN

[2] = molecular target: Cytochrome P450 2D6 (Homo sapiens, UniProt P10635); assay: Inhibition of human CYP2D6; format: ADME
Sequence of Cytochrome P450 2D6 (P10635 whole entry): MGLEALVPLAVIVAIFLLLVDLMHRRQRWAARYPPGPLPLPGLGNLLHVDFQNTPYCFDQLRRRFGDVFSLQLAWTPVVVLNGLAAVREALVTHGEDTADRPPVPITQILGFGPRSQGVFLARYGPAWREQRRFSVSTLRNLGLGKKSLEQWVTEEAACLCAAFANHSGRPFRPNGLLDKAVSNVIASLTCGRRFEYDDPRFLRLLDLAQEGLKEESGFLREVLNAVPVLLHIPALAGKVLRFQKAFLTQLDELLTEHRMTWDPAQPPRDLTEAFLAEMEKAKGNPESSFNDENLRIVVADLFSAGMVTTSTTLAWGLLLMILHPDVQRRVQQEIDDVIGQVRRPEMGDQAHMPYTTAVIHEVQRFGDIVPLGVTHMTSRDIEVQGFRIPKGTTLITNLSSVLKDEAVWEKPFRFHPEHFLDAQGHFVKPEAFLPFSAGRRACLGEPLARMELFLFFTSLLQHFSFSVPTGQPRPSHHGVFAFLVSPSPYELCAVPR

[3] = Tmax in human plasma at 100 mg, iv by LC-MS/MS analysis; format: ADME, organism-based
Procedure, shortened: (§1)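 Nine healthy adult men, single i.v. infusion of [14C]drug over 100 min at 1 mg/min (planned 100 mg; mean delivered 88.3 mg). Heparinized blood taken from predose through day 10 and at follow-up. Parent drug in plasma measured by validated LC-MS/MS. Noncompartmental analysis; values are means (%CV).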

[4] = system: Plasma; assay: Clearance in human plasma at 100 mg, iv by LC-MS/MS analysis; format: ADME, organism-based; settings: in vivo; procedure, shortened: as §1
[5] = molecular target: T2, CYP2C8 (Homo sapiens, UniProt P10632); assay: Inhibition of human CYP2C8 at 17.5 uM in presence of rosiglitazone; format: ADME; settings: probe rosiglitazone
T2 sequence (P10632 whole entry): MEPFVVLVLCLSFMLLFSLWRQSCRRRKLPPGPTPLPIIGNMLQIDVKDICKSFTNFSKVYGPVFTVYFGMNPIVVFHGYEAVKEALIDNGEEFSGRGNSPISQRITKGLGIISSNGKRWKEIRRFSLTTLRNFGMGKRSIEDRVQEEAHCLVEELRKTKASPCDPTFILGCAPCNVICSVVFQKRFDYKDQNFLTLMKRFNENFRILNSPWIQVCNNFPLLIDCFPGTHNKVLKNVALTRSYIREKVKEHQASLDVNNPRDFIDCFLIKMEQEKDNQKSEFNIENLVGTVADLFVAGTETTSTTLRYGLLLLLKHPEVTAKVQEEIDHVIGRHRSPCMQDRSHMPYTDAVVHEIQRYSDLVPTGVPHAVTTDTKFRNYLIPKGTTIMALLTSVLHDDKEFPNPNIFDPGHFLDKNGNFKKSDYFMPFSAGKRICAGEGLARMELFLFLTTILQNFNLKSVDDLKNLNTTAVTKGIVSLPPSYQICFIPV
Procedure, shortened: (§2)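 Heterologously expressed human CYP2C8, with rosiglitazone N-desmethylase as the marker reaction. […] Incubations run in duplicate.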

[6] = molecular target: Cytochrome P450 2C9 (Homo sapiens, UniProt P11712); assay: Inhibition of human CYP2C9; format: ADME
Sequence of Cytochrome P450 2C9 (P11712 whole entry): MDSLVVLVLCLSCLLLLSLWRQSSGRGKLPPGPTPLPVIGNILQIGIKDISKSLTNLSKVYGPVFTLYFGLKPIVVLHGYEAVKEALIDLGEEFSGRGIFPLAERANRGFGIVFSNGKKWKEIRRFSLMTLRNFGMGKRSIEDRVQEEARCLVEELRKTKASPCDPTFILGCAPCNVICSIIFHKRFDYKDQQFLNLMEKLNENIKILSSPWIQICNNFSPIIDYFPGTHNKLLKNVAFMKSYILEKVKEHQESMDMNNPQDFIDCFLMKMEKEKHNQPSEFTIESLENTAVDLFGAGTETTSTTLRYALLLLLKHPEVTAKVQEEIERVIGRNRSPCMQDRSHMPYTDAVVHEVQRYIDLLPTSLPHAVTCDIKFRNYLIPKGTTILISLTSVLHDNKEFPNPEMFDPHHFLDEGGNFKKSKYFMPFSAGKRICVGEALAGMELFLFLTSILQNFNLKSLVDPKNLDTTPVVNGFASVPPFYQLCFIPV

[7] = Volume of distribution at steady state in human plasma at 100 mg, iv by LC-MS/MS analysis; format: ADME, organism-based; settings: read-out: Vdss
Procedure, shortened: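 Healthy adult men (n = 9), single i.v. infusion of [14C]drug over 100 min at 1 mg/min. 100 mg was planned; the mean dose actually given was 88.3 mg. Heparinized blood drawn from 0 h through day 10 and at 6–8 weeks. Parent drug in plasma measured by validated LC-MS/MS. Noncompartmental analysis, given as mean (%CV).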

[8] = molecular target: T3, Cytochrome P450 2B6 (Homo sapiens, UniProt P20813); assay: Inhibition of human CYP2B6; format: ADME
T3 sequence (P20813 whole entry): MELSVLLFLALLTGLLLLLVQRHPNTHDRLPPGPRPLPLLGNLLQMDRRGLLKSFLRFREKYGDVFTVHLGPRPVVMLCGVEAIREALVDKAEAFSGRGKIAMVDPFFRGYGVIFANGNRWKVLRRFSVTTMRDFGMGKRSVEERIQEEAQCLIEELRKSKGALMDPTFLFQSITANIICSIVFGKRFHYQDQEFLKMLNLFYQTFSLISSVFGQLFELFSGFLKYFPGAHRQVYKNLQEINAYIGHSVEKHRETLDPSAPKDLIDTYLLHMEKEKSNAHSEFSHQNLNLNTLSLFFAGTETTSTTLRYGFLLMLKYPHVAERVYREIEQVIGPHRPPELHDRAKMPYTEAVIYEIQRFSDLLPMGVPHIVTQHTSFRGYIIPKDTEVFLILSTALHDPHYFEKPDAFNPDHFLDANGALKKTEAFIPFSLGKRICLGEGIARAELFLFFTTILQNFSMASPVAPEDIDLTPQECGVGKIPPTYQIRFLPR
Procedure, shortened: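 Pooled liver microsomes from 53 human donors. Marker reactions: bupropion hydroxylase for CYP2B6. Incubations run in duplicate. IC50 taken from four to six concentrations.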

[9] = molecular target: Cytochrome P450 3A4 (Homo sapiens, UniProt P08684); assay: Inhibition of human CYP3A4; format: ADME
Sequence of Cytochrome P450 3A4 (P08684 whole entry): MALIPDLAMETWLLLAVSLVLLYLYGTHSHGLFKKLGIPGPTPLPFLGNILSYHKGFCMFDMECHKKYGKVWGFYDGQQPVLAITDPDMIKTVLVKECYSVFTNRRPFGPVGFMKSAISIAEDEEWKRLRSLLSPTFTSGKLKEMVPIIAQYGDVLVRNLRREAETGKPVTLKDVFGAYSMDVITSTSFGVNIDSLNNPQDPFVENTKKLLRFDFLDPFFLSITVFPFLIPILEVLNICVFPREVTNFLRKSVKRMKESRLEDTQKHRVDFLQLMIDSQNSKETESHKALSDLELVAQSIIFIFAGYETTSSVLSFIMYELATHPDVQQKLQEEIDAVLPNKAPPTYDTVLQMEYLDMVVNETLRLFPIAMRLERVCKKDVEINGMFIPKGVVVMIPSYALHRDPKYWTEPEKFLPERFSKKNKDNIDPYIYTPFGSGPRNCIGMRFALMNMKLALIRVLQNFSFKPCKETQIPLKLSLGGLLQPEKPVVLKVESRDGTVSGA

[10] = Ratio of AUC in blood to plasma for Sprague-Dawley at 5 mg/kg, iv by liquid scintillation counting; format: ADME, organism-based; parameters: dose 5 mg/kg, route intravenous; settings: rat, in vivo
Procedure, shortened: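 Male Sprague-Dawley rats, single i.v. bolus of [14C]drug. Blood by cardiac puncture from three noncannulated rats killed at each time from 0.25 to 168 h; plasma separated from an aliquot. Radioactivity by liquid scintillation counting. Parameters come from a composite profile of mean values, taking 1 g as equal to 1 ml.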

[11] = molecular target: Cytochrome P450 2C19 (Homo sapiens, UniProt P33261); assay: Inhibition of human CYP2C19; format: ADME
Sequence of Cytochrome P450 2C19 (P33261 whole entry): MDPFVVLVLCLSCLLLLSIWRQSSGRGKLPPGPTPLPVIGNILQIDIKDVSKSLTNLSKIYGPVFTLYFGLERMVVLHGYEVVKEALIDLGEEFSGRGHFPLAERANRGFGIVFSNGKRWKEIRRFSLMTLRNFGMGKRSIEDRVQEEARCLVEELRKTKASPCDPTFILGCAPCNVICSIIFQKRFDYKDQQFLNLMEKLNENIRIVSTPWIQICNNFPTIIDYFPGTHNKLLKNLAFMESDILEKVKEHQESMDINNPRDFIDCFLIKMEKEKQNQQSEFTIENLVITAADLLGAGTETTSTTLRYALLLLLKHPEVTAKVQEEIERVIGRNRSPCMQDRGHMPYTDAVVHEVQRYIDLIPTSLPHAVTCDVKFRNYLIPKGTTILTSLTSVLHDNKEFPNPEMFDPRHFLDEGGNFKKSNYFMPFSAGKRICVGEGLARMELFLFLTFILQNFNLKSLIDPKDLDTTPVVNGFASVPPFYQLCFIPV

[12] = Mean residence time in human plasma at 100 mg, iv by LC-MS/MS analysis; format: ADME, organism-based; procedure, shortened: as §1
[13] = molecular target: T4, Cytochrome P450 2C8 (Homo sapiens, UniProt P10632); assay: Inhibition of human CYP2C8 using amodiaquine as a substrate; format: ADME
T4 sequence (P10632 whole entry): T2 sequence (P10632 whole entry)
Procedure, shortened: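 CYP2C8 measured as amodiaquine N-deethylase in pooled human liver microsomes from 53 donors. Incubations run in duplicate. IC50 fitted from the concentration series.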

[14] = molecular target: T4, Cytochrome P450 2C8; assay: Inhibition of human CYP2C8 using rosiglitazone as a substrate; format: ADME; procedure, shortened: as §2
[15] = Cmax in human plasma at 100 mg, iv by LC-MS/MS analysis; format: ADME, organism-based; parameters: dose 100 mg, route intravenous; procedure, shortened: as §1
[16] = Half life in human plasma at 100 mg, iv by LC-MS/MS analysis; format: ADME, organism-based; procedure, shortened: as §1

Question: Which results are given for `CCCCCOc1ccc(-c2ccc(-c3ccc(C(=O)N[C@H]4C[C@@H](O)[C@@H](O)NC(=O)[C@@H]5[C@@H](O)[C@@H](C)CN5C(=O)[C@H]([C@@H](C)O)NC(=O)[C@H]([C@H](O)[C@@H](O)c5ccc(O)cc5)NC(=O)[C@@H]5C[C@@H](O)CN5C(=O)[C@H]([C@@H](C)O)NC4=O)cc3)cc2)cc1` [ANIDULAFUNGIN] ({pTerphenylCO(4''-OnC5H11)}-[Orn(4R-OH,5R-OH)]T[Hyp][hTyr(3S-OH,4S-OH)]T[Pro(3S-OH,4S-Me)]; lactam 1-C)?
Answer: IC50 [1]: > 17.5 µM; IC50 [2]: > 17.5 µM; Tmax [3]: 1.78 h; CL [4]: 0.913 L/h; inhibition at 17.5 µM [5]: 34.3%; IC50 [6]: > 17.5 µM; Vd [7]: 32.6 L; IC50 [8]: > 17.5 µM; IC50 [9]: > 17.5 µM; Ratio [10]: 1.5; IC50 [11]: > 17.5 µM; MRT [12]: 35.6 h; IC50 [13]: 12 µM; IC50 [14]: > 17.5 µM; Cmax [15]: 3630 ng/mL; half-life [16]: 27.7 h
